The list is not random: actives were taken first. Their share in the collection is about 2.2%.
14-3-3 Bad inh: disrupts binding of bovine 14-3-3 zeta to phospho-Bad peptide | AID 781 | TR-FRET 14-3-3zeta/Dy647-pBad peptide displacement, 1 h | 0.71% of 220,000 active | P63103 | inhibition, % at 21.7 µM;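 active = inhibition above about 70%, limit read from the data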;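 note: 0% = full 14-3-3 plus peptide FRET controls and 100% = background without 14-3-3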
Target sequence (P63103 whole entry, looked up): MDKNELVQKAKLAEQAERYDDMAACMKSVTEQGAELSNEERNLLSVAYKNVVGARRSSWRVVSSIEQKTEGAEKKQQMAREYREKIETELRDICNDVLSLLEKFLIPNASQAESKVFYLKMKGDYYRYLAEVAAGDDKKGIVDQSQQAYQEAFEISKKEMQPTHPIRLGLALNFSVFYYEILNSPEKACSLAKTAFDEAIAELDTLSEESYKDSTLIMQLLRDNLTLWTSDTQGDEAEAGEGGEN
PERK inhibitor: human PERK inhibition, primary cell-based screen. Q9NZJ5. CHO PERK-DD fusion, SEAP luminescence translation reporter. inhibition, % at 5.6 µM. 0.17% of 220,000 active;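 active = inhibition above the mean inhibition of all tested compounds plus 3 SD, set separately per screening campaign, cut at about 2.9% in these data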;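 note: PERK kinase domain activated by AP20187 dimerizer at 100 nM; 0% = DMSO with dimerizer and 100% = rapamycin at 8.4 µM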
eIF4E 4G PPI: eIF4E/eIF4G interaction inhibition in translation initiation | P63073+Q04637 | TR-FRET eIF4E-eIF4GI(517-606) binding, 2 h | inhibition, % at 21.7 µM | 0.37% of 220,000 active;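 active = inhibition above about 30%, limit read from the data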;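 note: 0% = full FRET control wells and 100% = background wells lacking eIF4GI fragment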
p97 ATPase inh: blocks human p97 ATPase activity | AID 1481 | inhibition, % at 8 µM | P55072 | recombinant p97 ATPase, Kinase-Glo ATP luminescence, 3 h | 0.42% of 220,000 active; in the data active = inhibition above about 15%;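 note: 0% = DMSO vehicle and 100% = wells lacking enzyme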
Hck Nef HTS: blocks Nef-activated human Hck kinase. P08631. AID 463187. inhibition, % at 20 µM. Recombinant Hck-YEEI plus Nef, Z-Lyte FRET kinase assay. 0.68% of 220,000 active;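 active = Hck-Nef kinase inhibition above about 50%, limit read from the data; inactive = inhibition below that limit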;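 note: 0% = DMSO with Hck plus Nef and 100% = Hck alone without Nef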
Biofilm kill mix: mixtures killing C. albicans biofilm. C. albicans biofilm persisters + clotrimazole, fluorescence viability; primary screen in compound mixtures of four per well. inhibition, % at 7.6 µM. 0.02% of 120,000 active. AID 1242;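 active = inhibition above 30.3% in the primary screen of four-compound pools, then above 30% when the compound was retested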;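 note: compounds exposed to preformed 24 h biofilms for 48 h; 0% = untreated biofilm control and 100% = clotrimazole plus chlorhexidine kill blank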
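Assay system: C. albicans biofilms / Medium: RPMI/MOPS medium, pH 7.0 / Schedule: biofilm formation 24 h, compound exposure 48 h, 37 °C / Measured by: Alamar Blue fluorescence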
* hit, by the source's call; ! = repeats disagree; [ ] = remark or other dose.

CCN(CC)c1ccc(C(=O)N/N=C(\C)c2cccnc2)cc1 was read as 14-3-3 Bad inh -15, PERK inhibitor 0, eIF4E 4G PPI 3, p97 ATPase inh -7, Hck Nef HTS 17 and Biofilm kill mix 9.
`CC(C)C(=O)Nc1ccc2c(c1)nc(CCN1CCN(C)CC1)n2C` gave 14-3-3 Bad inh -6, PERK inhibitor 3.6*, eIF4E 4G PPI -1, p97 ATPase inh -1 and Hck Nef HTS 1.
CCCCn1c2ccc(F)cc2c2nnc(NN)nc21 was read as 14-3-3 Bad inh -18, PERK inhibitor 0, eIF4E 4G PPI -5, p97 ATPase inh 3, Hck Nef HTS 21 and Biofilm kill mix 14.
CCN1C(=O)C(c2ccc(O)cc2)(c2ccc(O)cc2)c2ccccc21 was read as 14-3-3 Bad inh 94*, PERK inhibitor 0, eIF4E 4G PPI 1, p97 ATPase inh 1, Hck Nef HTS 16 and Biofilm kill mix 3.
O=C1N=C(N2CCCC2)S/C1=C\C=C\c1ccccc1 was read as 14-3-3 Bad inh 2, PERK inhibitor -1, eIF4E 4G PPI 1, p97 ATPase inh 8, Hck Nef HTS 4 and Biofilm kill mix 22.
Screening CCCCCn1c(=O)[nH]c2cc(C(=O)N3CCN(Cc4ccc5c(c4)OCO5)CC3)ccc2c1=O returned 14-3-3 Bad inh -3, PERK inhibitor -1, eIF4E 4G PPI 44*, p97 ATPase inh -2 and Hck Nef HTS -1.
Screening COc1ccc(OC)c(-c2cc(C(=O)Nc3ccc(F)cc3F)no2)c1 returned 14-3-3 Bad inh 88*, PERK inhibitor 0, eIF4E 4G PPI -5, p97 ATPase inh 3, Hck Nef HTS 32 and Biofilm kill mix 2.
Screening COc1ccc(-c2cc(C(=O)NN)n(-c3ccccc3)n2)cc1 returned 14-3-3 Bad inh 9, PERK inhibitor 0, eIF4E 4G PPI -3, p97 ATPase inh 7, Hck Nef HTS 3 and Biofilm kill mix 17.
Screening CC1CCCCN1C(=O)COc1ccccc1F (stereo not drawn) returned 14-3-3 Bad inh 8, PERK inhibitor 0, eIF4E 4G PPI -2, p97 ATPase inh -2, Hck Nef HTS 4 and Biofilm kill mix 8.
For CCn1c(-c2nn(-c3ccc(C)cc3)ccc2=O)n[nH]c1=S the results were 14-3-3 Bad inh 88*, PERK inhibitor 1, eIF4E 4G PPI -6, p97 ATPase inh -1, Hck Nef HTS 20 and Biofilm kill mix -8.
For CC(=O)Nc1ccc(N=Cc2nc(-c3ccc(C)cc3)oc2O)cc1 the results were 14-3-3 Bad inh 69, PERK inhibitor 0, eIF4E 4G PPI -5, p97 ATPase inh -3 and Hck Nef HTS 15.
Screening O=C(CSc1nc(O)cc(=O)n1-c1ccccc1)Nc1ccc(Br)cn1 returned 14-3-3 Bad inh 2, PERK inhibitor 1, eIF4E 4G PPI -2, p97 ATPase inh 4, Hck Nef HTS 3 and Biofilm kill mix 2.
Screening O=C(CN(C1CCCCC1)S(=O)(=O)c1ccccc1)N1CCCC1 returned 14-3-3 Bad inh 1, PERK inhibitor 0, eIF4E 4G PPI -4, p97 ATPase inh -5 and Hck Nef HTS 0.
`CCn1cc(/C=N/NC(=O)COc2cccc3cccnc23)c2ccccc21` gave 14-3-3 Bad inh 80*[fluorescence artefact?], PERK inhibitor -1, eIF4E 4G PPI 17, p97 ATPase inh 5, Hck Nef HTS 26 and Biofilm kill mix 4.
`O=[N+]([O-])c1cc(-c2nnc(C34CC5CC(CC(C5)C3)C4)o2)cc([N+](=O)[O-])c1` gave 14-3-3 Bad inh 7, PERK inhibitor 1, eIF4E 4G PPI -15, p97 ATPase inh 3 and Hck Nef HTS 2.
For COc1ccc2[nH]c3c(NCCC4=CCCCC4)ncnc3c2c1 the results were 14-3-3 Bad inh -3, PERK inhibitor 2, eIF4E 4G PPI 6, p97 ATPase inh 2, Hck Nef HTS 92* and Biofilm kill mix 14.
Nc1cc(-c2nn[nH]n2)ccc1F was read as 14-3-3 Bad inh 72*, PERK inhibitor 0, eIF4E 4G PPI 4, p97 ATPase inh 7 and Hck Nef HTS 0.
CC[C@@H]1C=C(C)C[C@H](C)C[C@H](OC)[C@H]2O[C@@](O)(C(=O)C(=O)N3CCCC[C@H]3C(=O)O[C@H](/C(C)=C/[C@@H]3CC[C@@H](O)[C@H](OC)C3)[C@H](C)[C@@H](O)CC1=O)[C@H](C)C[C@@H]2OC was read as 14-3-3 Bad inh -9, PERK inhibitor 95*, eIF4E 4G PPI 2, p97 ATPase inh -4, Hck Nef HTS -6 and Biofilm kill mix 11.
`COC(=O)N/N=C/c1cccs1` gave 14-3-3 Bad inh -2, PERK inhibitor 0, eIF4E 4G PPI 1, p97 ATPase inh 6, Hck Nef HTS 15 and Biofilm kill mix 23.
Screening CCCc1cc(=O)[nH]c(Nc2ccc3c(c2)OCCO3)n1 returned 14-3-3 Bad inh -11, PERK inhibitor 1, eIF4E 4G PPI 2, p97 ATPase inh 1, Hck Nef HTS 9 and Biofilm kill mix 18.
For Cc1ccc(NC(=O)COC(=O)CCc2c[nH]c(=O)[nH]2)cc1 the results were 14-3-3 Bad inh -14, PERK inhibitor 4.0*, eIF4E 4G PPI -5, p97 ATPase inh 0 and Hck Nef HTS 0.
O=C(O)C1CCC(NSc2ccccc2[N+](=O)[O-])CC1 (stereo not drawn) was read as 14-3-3 Bad inh -2, PERK inhibitor 0, eIF4E 4G PPI 2, p97 ATPase inh 0, Hck Nef HTS 0 and Biofilm kill mix 21.
`COc1ccc(N=Nc2nc(-c3ccccc3)c(-c3ccccc3)[nH]2)cc1` gave 14-3-3 Bad inh -2, PERK inhibitor -1, eIF4E 4G PPI -3, p97 ATPase inh -2, Hck Nef HTS -1 and Biofilm kill mix 16.
For Cc1ccc(CN2CCN(Cc3ccccc3C(F)(F)F)CC2)cc1 the results were 14-3-3 Bad inh 81*, PERK inhibitor 1, eIF4E 4G PPI -3, p97 ATPase inh -1 and Hck Nef HTS 2.
Cc1ccc(C(=O)Nc2ccccc2C(=O)NC(CC(=O)O)C(=O)O)cc1 (stereo not drawn) was read as 14-3-3 Bad inh 3, PERK inhibitor 2, eIF4E 4G PPI 8, p97 ATPase inh 32* and Hck Nef HTS 0.
O=C(N/N=C/c1ccncc1)c1cc([N+](=O)[O-])cc([N+](=O)[O-])c1O was read as 14-3-3 Bad inh 89*, PERK inhibitor 1, eIF4E 4G PPI 13, p97 ATPase inh 6 and Hck Nef HTS -1.
Screening Cc1ccccc1/C=N\NC(=O)c1csnn1 returned 14-3-3 Bad inh -9, PERK inhibitor 1, eIF4E 4G PPI 0, p97 ATPase inh 1 and Hck Nef HTS 1.
CC(C)N1C(=O)/C(=C/c2nc3ccccc3c(=O)n2-c2ccccc2)c2ccccc21 was read as 14-3-3 Bad inh 77*, PERK inhibitor -1, eIF4E 4G PPI 2, p97 ATPase inh 6 and Hck Nef HTS 2.
`CCOC(=O)c1c(NC(=O)C2CC2)sc2c1CC(C)(C)OC2` gave 14-3-3 Bad inh 91*, PERK inhibitor 0, eIF4E 4G PPI -10, p97 ATPase inh -6, Hck Nef HTS 13 and Biofilm kill mix 21.
`O=C(N[C@@H](Cc1ccccc1)C(=O)OCc1ccccc1)c1nc[nH]c1C(=O)N1CCN(c2ccccc2)CC1` gave 14-3-3 Bad inh -2, eIF4E 4G PPI 6, Hck Nef HTS 11 and Biofilm kill mix -1.
